The text below walks through data of ChEMBL document CHEMBL1140543, “Biphenyls as potent vitronectin receptor antagonists. Part 3: Squaric acid amides” (Bioorg Med Chem Lett, 2007).

pKd, pKi: −log10 of the molar value.

Series [1] concerns the target T1, Integrin alpha-V/beta-3 (Homo sapiens, UniProt P05106+P06756). Briefly: Binding affinity to integrin alpha-v-beta-3 receptor. The format is protein-complex assay.
Target sequence in this assay (P05106 27-788 limits assumed): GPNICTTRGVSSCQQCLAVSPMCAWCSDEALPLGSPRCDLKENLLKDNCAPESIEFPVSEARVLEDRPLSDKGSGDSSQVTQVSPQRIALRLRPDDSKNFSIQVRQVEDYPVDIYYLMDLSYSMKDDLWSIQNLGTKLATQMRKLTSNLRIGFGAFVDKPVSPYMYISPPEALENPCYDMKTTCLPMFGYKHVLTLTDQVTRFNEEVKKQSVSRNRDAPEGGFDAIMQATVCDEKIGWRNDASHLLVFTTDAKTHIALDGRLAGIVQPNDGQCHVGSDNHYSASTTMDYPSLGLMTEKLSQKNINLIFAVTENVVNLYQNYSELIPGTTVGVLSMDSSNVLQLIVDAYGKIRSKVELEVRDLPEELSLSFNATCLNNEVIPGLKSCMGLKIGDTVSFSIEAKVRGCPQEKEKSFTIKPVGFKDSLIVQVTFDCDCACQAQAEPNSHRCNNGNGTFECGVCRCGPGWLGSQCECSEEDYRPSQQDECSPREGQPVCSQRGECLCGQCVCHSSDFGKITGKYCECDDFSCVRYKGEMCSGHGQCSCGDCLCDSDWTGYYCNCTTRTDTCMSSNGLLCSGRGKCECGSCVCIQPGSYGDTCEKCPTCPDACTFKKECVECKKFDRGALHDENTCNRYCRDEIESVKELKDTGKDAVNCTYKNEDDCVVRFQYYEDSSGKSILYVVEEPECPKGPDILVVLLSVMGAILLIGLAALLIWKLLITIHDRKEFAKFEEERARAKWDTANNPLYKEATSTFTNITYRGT
Target sequence in this assay (P06756 31-889 limits assumed): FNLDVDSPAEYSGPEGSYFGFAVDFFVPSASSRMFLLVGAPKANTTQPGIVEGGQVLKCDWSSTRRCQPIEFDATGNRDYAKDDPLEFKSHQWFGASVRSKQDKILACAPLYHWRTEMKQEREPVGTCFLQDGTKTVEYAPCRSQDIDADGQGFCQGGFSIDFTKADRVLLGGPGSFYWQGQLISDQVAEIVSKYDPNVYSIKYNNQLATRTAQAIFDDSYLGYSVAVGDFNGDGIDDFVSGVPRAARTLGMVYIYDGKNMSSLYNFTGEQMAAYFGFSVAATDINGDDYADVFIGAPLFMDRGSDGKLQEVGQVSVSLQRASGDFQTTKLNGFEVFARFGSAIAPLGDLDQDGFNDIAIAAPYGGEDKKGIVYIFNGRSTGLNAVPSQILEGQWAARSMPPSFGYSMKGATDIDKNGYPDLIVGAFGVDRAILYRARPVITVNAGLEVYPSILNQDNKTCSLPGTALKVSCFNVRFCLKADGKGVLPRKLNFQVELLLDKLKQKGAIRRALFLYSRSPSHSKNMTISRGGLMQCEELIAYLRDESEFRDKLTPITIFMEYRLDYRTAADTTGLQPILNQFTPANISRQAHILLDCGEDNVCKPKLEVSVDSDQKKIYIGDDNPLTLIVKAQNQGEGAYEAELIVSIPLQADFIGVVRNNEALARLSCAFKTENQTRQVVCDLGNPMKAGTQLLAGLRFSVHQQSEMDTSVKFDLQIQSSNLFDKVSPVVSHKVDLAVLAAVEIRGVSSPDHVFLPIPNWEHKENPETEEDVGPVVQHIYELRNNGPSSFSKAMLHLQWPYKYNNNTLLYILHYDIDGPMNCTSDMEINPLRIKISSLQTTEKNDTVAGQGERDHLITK
Target sequence in this assay (P06756 891-1048 limits assumed): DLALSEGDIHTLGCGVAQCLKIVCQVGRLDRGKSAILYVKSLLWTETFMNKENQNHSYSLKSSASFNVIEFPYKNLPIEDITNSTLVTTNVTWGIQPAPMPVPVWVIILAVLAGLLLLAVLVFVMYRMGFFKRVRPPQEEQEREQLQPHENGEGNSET
The target of series [2] is Integrin alpha-IIb/beta-3 (Homo sapiens, UniProt P05106+P08514). Briefly: Binding affinity to GP2b3a receptor. The format is protein-complex assay.
Sequence of Integrin alpha-IIb/beta-3 (P05106 27-788 limits assumed): as the sequence (P05106 27-788 limits assumed) above
Sequence of Integrin alpha-IIb/beta-3 (P08514 32-887 limits assumed): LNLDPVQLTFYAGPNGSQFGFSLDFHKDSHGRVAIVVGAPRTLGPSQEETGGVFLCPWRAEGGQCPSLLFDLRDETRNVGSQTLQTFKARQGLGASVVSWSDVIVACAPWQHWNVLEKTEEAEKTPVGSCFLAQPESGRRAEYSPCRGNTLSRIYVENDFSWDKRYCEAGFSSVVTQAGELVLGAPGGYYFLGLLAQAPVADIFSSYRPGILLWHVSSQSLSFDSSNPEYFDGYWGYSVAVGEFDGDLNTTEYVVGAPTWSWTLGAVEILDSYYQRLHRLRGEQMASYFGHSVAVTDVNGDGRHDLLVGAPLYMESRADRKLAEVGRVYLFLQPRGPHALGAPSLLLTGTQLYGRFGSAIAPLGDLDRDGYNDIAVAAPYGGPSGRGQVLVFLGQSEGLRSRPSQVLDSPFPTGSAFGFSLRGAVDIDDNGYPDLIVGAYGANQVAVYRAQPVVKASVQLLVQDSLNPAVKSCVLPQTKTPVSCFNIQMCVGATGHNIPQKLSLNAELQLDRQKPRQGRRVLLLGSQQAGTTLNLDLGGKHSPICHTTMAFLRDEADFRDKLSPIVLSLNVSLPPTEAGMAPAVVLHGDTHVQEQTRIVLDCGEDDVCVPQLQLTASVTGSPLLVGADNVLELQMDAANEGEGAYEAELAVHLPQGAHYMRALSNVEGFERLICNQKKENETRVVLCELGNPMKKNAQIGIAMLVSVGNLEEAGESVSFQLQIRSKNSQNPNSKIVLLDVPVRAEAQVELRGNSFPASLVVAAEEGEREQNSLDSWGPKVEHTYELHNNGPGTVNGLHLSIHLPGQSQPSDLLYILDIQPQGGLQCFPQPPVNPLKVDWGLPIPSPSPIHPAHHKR
Sequence of Integrin alpha-IIb/beta-3 (P08514 891-1039 limits assumed): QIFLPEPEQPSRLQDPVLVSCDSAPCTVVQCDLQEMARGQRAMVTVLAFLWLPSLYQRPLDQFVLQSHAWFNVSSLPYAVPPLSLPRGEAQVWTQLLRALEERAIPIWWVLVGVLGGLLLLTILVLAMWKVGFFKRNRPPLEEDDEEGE
Series [3] has as its target T1, Integrin alpha-V/beta-3. Briefly: Antagonist activity at human integrin alpha-v-beta-3 receptor expressed in HEK293 cells. The class given is functional, cell-based. Summed up: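 HEK 293 cells transfected with human αvβ3 were used. Inhibition of the adhesion of purified human vitronectin to these cells gave the cellular αvβ3 affinity.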
A short description of series [4]: Inhibition of smooth muscle cell migration. The format is functional, Homo sapiens.
For a further series, the target named is Albumin (Homo sapiens, UniProt P02768). Nature of the series: Binding affinity to human serum albumin by equilibrium dialysis. On the technique in general: In equilibrium dialysis free small molecules cross a membrane that holds back macromolecules.
Sequence of Albumin (P02768 whole entry): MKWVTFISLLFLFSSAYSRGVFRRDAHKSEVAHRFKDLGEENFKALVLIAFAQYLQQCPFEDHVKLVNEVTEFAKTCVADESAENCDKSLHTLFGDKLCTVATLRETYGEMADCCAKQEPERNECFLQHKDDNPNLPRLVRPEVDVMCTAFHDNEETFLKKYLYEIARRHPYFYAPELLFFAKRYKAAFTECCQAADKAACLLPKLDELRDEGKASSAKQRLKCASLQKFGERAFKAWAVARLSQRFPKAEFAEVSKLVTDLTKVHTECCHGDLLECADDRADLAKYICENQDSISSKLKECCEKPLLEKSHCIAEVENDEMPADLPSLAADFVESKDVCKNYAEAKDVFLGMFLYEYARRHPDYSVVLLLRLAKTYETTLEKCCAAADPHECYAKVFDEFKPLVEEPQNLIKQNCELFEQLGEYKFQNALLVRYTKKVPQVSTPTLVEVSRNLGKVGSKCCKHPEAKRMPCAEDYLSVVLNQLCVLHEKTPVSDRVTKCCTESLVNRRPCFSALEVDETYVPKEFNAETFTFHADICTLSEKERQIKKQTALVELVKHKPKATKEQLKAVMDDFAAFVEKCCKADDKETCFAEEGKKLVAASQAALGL
Another series relates to Liver microsomes. Briefly: Clearance in rat liver microsomes. The class given is ADME, Microsome. In general terms: Liver microsomes are vesicles of endoplasmic reticulum, rich in cytochrome P450 enzymes.

In general, pKi refers to the negative decadic logarithm of the Ki, by convention in mol/L. High values mean a low Ki, low ones a high Ki. Broadly, the pKd is −log10 of the Kd, conventionally taken in molar units.

The compound `Cc1cc(C)c(S(=O)(=O)N[C@@H](Cc2ccc(-c3cccc(NC(=O)c4cccnc4)c3)cc2)C(=O)O)c(C)c1` gave a pKi at Integrin alpha-V/beta-3 [1] of 6.40.

At Integrin alpha-V/beta-3 [1], `Cc1cc(C)c(S(=O)(=O)N[C@@H](Cc2ccc(-c3cccc(NC(=O)c4ccc[nH]4)c3)cc2)C(=O)O)c(C)c1` had a pKi of 7.48.

`Cc1cc(C)c(S(=O)(=O)N[C@@H](Cc2ccc(-c3cccc(NC(=O)c4ccncc4)c3)cc2)C(=O)O)c(C)c1` gave a pKi on Integrin alpha-V/beta-3 [1] of 6.15.

`Cc1cc(C)c(S(=O)(=O)N[C@@H](Cc2ccc(-c3cccc(NC4=NCCN4)c3)cc2)C(=O)O)c(C)c1` showed a pKi on Integrin alpha-V/beta-3 [1] of 8.89.

The compound `Cc1cc(C)c(S(=O)(=O)N[C@@H](Cc2ccc(-c3cccc(Nc4c(NCc5ccccc5)c(=O)c4=O)c3)cc2)C(=O)O)c(C)c1` had a negative logarithm of the Ki (pKi) at Integrin alpha-V/beta-3 [1] of 7.60.

The compound `Cc1cc(C)c(S(=O)(=O)N[C@@H](Cc2ccc(-c3cccc(NC(=O)c4ncc[nH]4)c3)cc2)C(=O)O)c(C)c1` gave a negative logarithm of the Ki (pKi) at Integrin alpha-V/beta-3 [1] of 9.00.

With `Cc1cc(C)c(S(=O)(=O)N[C@@H](Cc2ccc(-c3cccc(Nc4n[s+]([O-])nc4NC4CC4)c3)cc2)C(=O)O)c(C)c1` (some centres not stated), the pKi at Integrin alpha-V/beta-3 [1] is 7.74.

Compound `Cc1cc(C)c(S(=O)(=O)N[C@@H](Cc2ccc(-c3cccc(NC(=O)NC4CC4)c3)cc2)C(=O)O)c(C)c1` showed a negative-log Ki (pKi) in series [2] of 6.89. Also, the Activity came to 85 nM on Integrin alpha-V/beta-3 [3] and 390 nM in series [4]. The pKd at Albumin is 6.13.

The compound `CS(=O)(=O)N[C@@H](Cc1ccc(-c2cccc(Nc3c(NC4CC4)c(=O)c3=O)c2)cc1)C(=O)O` showed a negative logarithm of the Ki (pKi) on Integrin alpha-V/beta-3 [1] of 8.00.

On to `Cc1cc(C)c(S(=O)(=O)N[C@@H](Cc2ccc(-c3cccc(Nc4c(NC5CC5)c(=O)c4=O)c3)cc2)C(=O)O)c(C)c1`, for which the pKi is 9.30 on Integrin alpha-V/beta-3 [1] and 7.33 in series [2]. Further, the Activity was found to be 13 nM at Integrin alpha-V/beta-3 [3] and 10 nM in series [4]. The compound further showed a pKd on Albumin of 6.38. The same compound returned a CL in the series with Liver microsomes of 65 mL/min/kg.

As for `Cc1cc(C)c(S(=O)(=O)N[C@@H](Cc2ccc(-c3cccc(Nc4c(NCc5ccccn5)c(=O)c4=O)c3)cc2)C(=O)O)c(C)c1`, the pKi at Integrin alpha-V/beta-3 [1] is 7.96.

In turn, `CC1(C)C2CC[C@]1(S(=O)(=O)N[C@@H](Cc1ccc(-c3cccc(Nc4c(NC5CC5)c(=O)c4=O)c3)cc1)C(=O)O)C(=O)C2` had a pKi on Integrin alpha-V/beta-3 [1] of 10.00.

`Cc1cc(C)c(S(=O)(=O)N[C@@H](Cc2ccc(-c3cccc(NC(=O)c4ccco4)c3)cc2)C(=O)O)c(C)c1`: the pKi on Integrin alpha-V/beta-3 [1] is 6.19.

Turning to `Cc1cc(C)c(S(=O)(=O)N[C@@H](Cc2ccc(-c3cccc(NC(=O)c4ccccn4)c3)cc2)C(=O)O)c(C)c1`, the negative logarithm of the Ki (pKi) at Integrin alpha-V/beta-3 [1] is below 5.70.
